{"data": "Assay results collected from several papers", "target": "Mitogen-activated protein kinase 6 (MAPK6, Homo sapiens, UniProt Q16659)"}
{"SMILES": "COc1ccnn2ncc(-c3ccnc(N(C)C)n3)c12", "test": "binding", "conditions": "1 µM", "remaining binding [%]": 85}
{"SMILES": "COc1cnc(Nc2cccc(S(N)(=O)=O)c2)nc1N1CCN(c2ccccc2)CC1", "test": "binding, competition with immobilised ligand", "conditions": "1 µM", "remaining binding [%]": 100}
{"SMILES": "CC(C)CC(=O)N1CCc2nc(-c3ccc(Br)cc3)nc(N(C)Cc3ccccc3)c2C1", "test": "cell-free assay, competition with immobilised ligand", "conditions": "0.1 µM", "remaining binding [%]": 100}
{"SMILES": "CC1CCCN1c1nccc(-c2cnn3ncccc23)n1 (stereo not shown)", "test": "binding", "conditions": "1 µM", "remaining binding [%]": 89}
{"SMILES": "O=C(Nc1c[nH]nc1C(=O)NC1CCNCC1)c1cc(F)cc(F)c1", "test": "binding, competition with immobilised ligand", "conditions": "1 µM", "remaining binding [%]": 89}
{"SMILES": "c1cncc(-c2cccc(Nc3nccc(NC4CCCCC4)n3)c2)c1", "test": "binding, competition with immobilised ligand", "conditions": "10 µM", "remaining binding [%]": 100}
{"SMILES": "N[C@@H]1CCN(c2nccc(-c3cnn4ncccc34)n2)C1", "test": "binding", "conditions": "1 µM", "remaining binding [%]": 100}
{"SMILES": "CC(=O)C1=C(C)N(c2cccc(C(F)(F)F)c2)C(=O)N[C@@H]1c1ccc(C#N)nc1", "test": "cell-free assay, competition with immobilised ligand", "conditions": "1 µM", "remaining binding [%]": 75.8}
{"SMILES": "CN(CCCC(F)(F)F)c1nccc(-c2cnn3ncccc23)n1", "test": "binding", "conditions": "1 µM", "remaining binding [%]": 90}
{"SMILES": "COc1ncc2cc3ccccc3nc2c1C#N", "test": "cell-free assay, competition with immobilised ligand", "conditions": "5 µM", "remaining binding [%]": 90}
{"SMILES": "Cc1c[nH]c2nccc(Oc3c(F)cc(Nc4cc(Cl)nc(N)n4)cc3F)c12", "test": "cell-free assay, competition with immobilised ligand", "conditions": "0.1 µM", "remaining binding [%]": 95}
{"SMILES": "O=C(c1ccc(Nc2ncc(Cl)c(-c3cc4ccccc4s3)n2)cc1)N1CCC(N2CCCC2)CC1", "test": "binding, competition with immobilised ligand", "conditions": "1 µM", "remaining binding [%]": 0}
{"SMILES": "N#CC1(c2ccccn2)CCN(Cc2cc(C(=O)N3CCCC3)c(=O)n3ccccc23)CC1", "test": "cell-free assay, competition with immobilised ligand", "conditions": "1 µM", "remaining binding [%]": 79}
{"SMILES": "O=C(NCCCN1CCOCC1)c1ccc(Nc2ncc(Cl)c(-c3ccc(Cl)s3)n2)cc1", "test": "binding, competition with immobilised ligand", "conditions": "1 µM", "remaining binding [%]": 0.05}
{"SMILES": "CCCOc1ccc([C@H]2[C@H](C(=O)O)[C@@H](c3ccc4c(c3)OCO4)CN2CC(=O)Nc2c(CC)cccc2CC)cc1", "test": "cell-free assay, competition with immobilised ligand", "conditions": "1 µM", "remaining binding [%]": 92}
{"SMILES": "CN(c1nccc(-c2cnn3ncccc23)n1)C1CC1", "test": "binding", "conditions": "1 µM", "remaining binding [%]": 87}
{"SMILES": "CN(C)c1ncnc(-c2ccc3nc(Nc4cc(CN5CCN(C(=O)CC(F)(F)F)CC5)ccn4)[nH]c3c2)c1Cl", "test": "cell-free assay, competition with immobilised ligand", "conditions": "1 µM", "remaining binding [%]": 100}
{"SMILES": "O=C(c1ccc(Nc2nccc(-c3cc4ccccc4s3)n2)cc1)N1CCC(N2CCCC2)CC1", "test": "binding, competition with immobilised ligand", "conditions": "1 µM", "remaining binding [%]": 11}
{"SMILES": "Cc1nc(C2CCN(C(=O)c3ccc(OC(F)(F)F)cc3N)CC2)c2ncc(N3CCN(C)CC3)cc2n1", "test": "cell-free assay, competition with immobilised ligand", "conditions": "1 µM", "remaining binding [%]": 100}
{"SMILES": "Nc1ncc2c(n1)-c1c([nH]c3ccc(C#CC4CC4)cc13)CCCC2", "test": "binding, competition with immobilised ligand", "conditions": "1 µM", "remaining binding [%]": 100}
{"SMILES": "C[C@@H]1CCN(c2nccc(-c3cnn4ncccc34)n2)C1", "test": "binding", "conditions": "1 µM", "remaining binding [%]": 100}
{"SMILES": "FC(F)(F)Oc1cccc(-c2cnc3ccc(-c4ccncc4)nn23)c1", "test": "cell-free assay, competition with immobilised ligand", "conditions": "5 µM", "remaining binding [%]": 91}
